SMILES strings stand for the structures. Active and inactive are the calls of the source.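 Rule for the calls, unless noted: active = inhibition of the reporter signal at or above 50%; inactive = inhibition below 50%.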

Test [1] can be described thus: inhibitors of TNFa-induced NFkB p65 translocation, primary screen, imaging, HUVEC, MLSMR starter and 10KST1 sets (AID 438;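 active = inhibition above 20% together with a positive visual image hit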;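 note: compound added about 3h40 before a 20 min TNFalpha stimulation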;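 for inhibition: signal is the nuclear over cytoplasmic p65 intensity ratio per well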). The note with it: HUVEC TNFa-induced p65 nuclear translocation; cell count: measured here: nuclei count (cytotoxicity indicator), at 2.08 µM; inhibition: at 2 µM, stronger effect = higher value, 0% TNFa-plus-vehicle, 100% no-TNFa wells.
Test [2] in a line: inhibitors of mutant huntingtin aggregation, primary screen, imaging, exon1htt(103Q)mCFP cells, high-content imaging (AID 483;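 active = visual image review flags a hit and inhibition of aggregation exceeds 20%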;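 note: compound exposure lasted 3 days before fixation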;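 for nuclei count: percent of the per-plate median nuclei count of sample wells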). The note with it: exon1htt(103Q)mCFP cell line, aggregate imaging, at 2 µM; inhibition of aggregation: stronger effect = higher value; nuclei count: measured here: cell count, toxicity.
Test [3] is described as follows: inhibitors of E-selectin induction by TNFa, primary screen, imaging, HUVEC, immunofluorescence, MLSMR starter and 10KST1 sets (AID 487;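 active = visually confirmed hit in the image check and inhibition above 20%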;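 for inhibition: signal is fraction of cell area covered by stained E-selectin grains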;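 for nuclei count: 100% = median nuclei count of all wells on the same plate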). The note with it: HUVEC TNFalpha-induced E-selectin immunofluorescence imaging, at 2 µM; inhibition: stronger effect = higher value; nuclei count: measured here: cell number, toxicity.
Test [4] concerns the target Voltage-gated potassium channel subunit beta-2 (Rattus norvegicus) (UniProt P62483). Nature of the test: KvBeta enzyme negative modulators, primary screen, biochemical, NADPH fluorescence (AID 622;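 active = fluorescence slope higher than the sample average by over 3 SD, cut at about -0.22 in these data, passing the limit was not always enough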;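 note: slope of raw intensity against log time taken from 70 to 1610 s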). The note with it: recombinant KvBeta, 4-cyanobenzaldehyde reduction, at 10 µM, stronger effect = higher value.
Test [5] shares this target. Description: KvBeta positive modulators, primary screen, biochemical, NADPH fluorescence (AID 623;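 active = NADPH fluorescence slope more negative than the mean of all samples by about 3 SD, 99.7% confidence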;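 note: fluorescence intensity change per second fitted from 20 to 320 s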). The note with it: Recombinant KvBeta, NADPH fluorescence decrease slope, 10 min; at 10 µM; stronger effect = lower value.
For test [6], the target named is Muscarinic acetylcholine receptor M4 (Homo sapiens) (UniProt P08173). Nature of the test: compounds altering M4/GIRK thallium flux, either direction, primary screen, M4 allosteric agonist project, cell-based, HEK293 M4/GIRK, BTC-AM (AID 625;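 active = fluorescence slope after compound addition differing from the mean of all tested samples at 99.7% confidence, mostly higher but some lower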;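 note: thallium influx through GIRK channels coupled to M4 in HEK293 cells with BTC-AM dye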). The note with it: at 10 µM, actives lie on both sides. The procedure, abridged: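 System: HEK293 cells with M4 receptor and GIRK channels | Incubation: Cells overnight at 37 °C, BTC-AM loading 1 h, reads 2 min total | Technique: Kinetic BTC-AM fluorescence sampled at 1 Hz, 10 s pre-addition baseline | Measure: Post-addition slope, 15–24 s, of baseline-normalized fluorescence | Control set: Carbachol positive, DMSO negative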
Muscarinic acetylcholine receptor M4 (Homo sapiens), sequence (P08173 whole entry, looked up): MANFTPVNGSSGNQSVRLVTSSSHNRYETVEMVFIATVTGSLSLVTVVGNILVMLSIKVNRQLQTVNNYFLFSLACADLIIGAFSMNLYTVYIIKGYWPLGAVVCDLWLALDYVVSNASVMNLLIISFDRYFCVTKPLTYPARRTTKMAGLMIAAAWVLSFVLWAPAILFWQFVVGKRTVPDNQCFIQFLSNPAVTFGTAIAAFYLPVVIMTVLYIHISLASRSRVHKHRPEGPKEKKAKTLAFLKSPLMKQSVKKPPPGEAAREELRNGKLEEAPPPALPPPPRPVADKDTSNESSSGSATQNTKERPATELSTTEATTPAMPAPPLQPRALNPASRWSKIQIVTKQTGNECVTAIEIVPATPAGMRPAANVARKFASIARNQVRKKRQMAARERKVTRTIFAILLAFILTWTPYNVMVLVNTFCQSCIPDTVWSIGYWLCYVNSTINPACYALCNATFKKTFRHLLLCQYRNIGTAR

A short description of test [7]: inhibitors of Sendai virus-induced IRF3 signaling, primary screen, TLR/RLR signaling modifier project, cell-based, Sendai virus stimulus, luciferase, 10K MLSCN set (AID 602276;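 active = inhibition at or above 50% at 10 µM; inactive = inhibition below 50%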;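 note: firefly luciferase from ISG56 promoter only with Renilla not read in this screen; 0% = Sendai virus plus DMSO and 100% = medium plus DMSO without virus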). The note with it: HEK293 RL24 IRF3 luciferase reporter, at 10 µM, stronger effect = higher value.
A short description of test [8]: inhibitors of poly I:C-induced TLR3 signaling, primary screen, cell-based, poly I:C stimulus, luciferase, 10K MLSCN set (AID 602277). The note with it: HEK293-TLR3 RL24 IRF3 luciferase reporter, at 10 µM, stronger effect = higher value.

Voltage-gated potassium channel subunit beta-2 (Rattus norvegicus), sequence (P62483 whole entry, looked up): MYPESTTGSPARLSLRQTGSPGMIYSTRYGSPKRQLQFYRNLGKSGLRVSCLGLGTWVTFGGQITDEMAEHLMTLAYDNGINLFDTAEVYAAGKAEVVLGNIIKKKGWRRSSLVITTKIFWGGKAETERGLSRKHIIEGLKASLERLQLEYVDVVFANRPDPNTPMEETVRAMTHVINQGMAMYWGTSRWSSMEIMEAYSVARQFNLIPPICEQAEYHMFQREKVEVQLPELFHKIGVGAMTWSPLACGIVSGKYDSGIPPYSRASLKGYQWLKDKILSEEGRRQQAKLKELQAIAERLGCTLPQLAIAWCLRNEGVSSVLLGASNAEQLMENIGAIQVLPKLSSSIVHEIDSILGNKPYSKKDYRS

For `COC(=O)COc1nc(C)c(Br)c(OC)n1`, the cell count in test [1] turned out to be 367. Besides, the inhibition in test [1] is 2.4% (inactive); in test [3], -89.5% (inactive); in test [7], 15.8% (inactive); in test [8], 17.1% (inactive). In addition, the inhibition of aggregation in test [2] was -14% (inactive). The nuclei count in test [2] came to 96.9%; in test [3] it was 110%. The fluorescence slope was -0.615 (inactive) in test [4] and 0.00344 (inactive) in test [6]. Moreover, the NADPH fluorescence slope in test [5] was -1.6e-05 (inactive).

In the case of `CCOc1ccc2ccccc2c1/C=N/n1cncn1`, in test [1], the cell count came out at 416. Also, the inhibition in test [1] was 3.4% (inactive); in test [3], -92.4% (inactive); in test [7] it was 11.7% (inactive); in test [8], -8.9% (inactive). The inhibition of aggregation in test [2] is 9.7% (inactive). Moreover, the figures for the nuclei count in test [2] and in test [3] were 97.3% and 120%, respectively. In addition, the fluorescence slope in test [4] is -0.605 (inactive); in test [6], 0.0038 (inactive). For the same molecule, the NADPH fluorescence slope in test [5] is -4.9e-05 (inactive).

Turning to `Nc1nonc1C(=O)NCCNCc1cc(Br)ccc1OCc1ccccc1F`, in test [1], the cell count was 422. Besides, the inhibition in test [1] is -2.4% (inactive); in test [3] it was -4.2% (inactive); in test [7], -2.45% (inactive); in test [8], -30.4% (inactive). Moreover, the inhibition of aggregation in test [2] was 18.5% (inactive). Moreover, the nuclei count in test [2] was determined as 89.6%; in test [3], 123%. Further, the fluorescence slope in test [4] was -0.574 (inactive); in test [6] it was 0.00396 (inactive). In addition, in test [5], the NADPH fluorescence slope is -3.2e-05 (inactive).

Consider `O=C(Nc1ccccc1C(=O)NCC1CCCO1)c1ccco1` (configuration not stated), for which the cell count in test [1] worked out at 304. For the same molecule, the inhibition in test [1] was -8% (inactive); in test [3] it was -50.7% (inactive); in test [7] it was 9.09% (inactive); in test [8] it was 15.4% (inactive). For the same molecule, the inhibition of aggregation in test [2] is -23.2% (inactive). For the same molecule, the nuclei count amounted to 95.5% in test [2] and 123% in test [3]. In addition, the fluorescence slope was -0.458 (inactive) in test [4] and 0.00531 (inactive) in test [6]. In test [5], the NADPH fluorescence slope was 2.2e-05 (inactive).

As for `CCOc1cc(N2CCOCC2)c(OCC)cc1NC(=O)COC(=O)CCc1c[nH]c2ccccc12`, in test [1], the cell count turned out to be 300. Further, the inhibition in test [1] is -5.2% (inactive); in test [3] it was -28% (inactive); in test [7] it was 2.83% (inactive); in test [8] it was 20.2% (inactive). Besides, the inhibition of aggregation in test [2] was 7.9% (inactive). The nuclei count in test [2] amounted to 105%; in test [3], 109%. The fluorescence slope in test [4] was -0.273 (inactive); in test [6] it was 0.00571 (inactive). Further, the NADPH fluorescence slope in test [5] was -1.5e-05 (inactive).

As to `Cc1nc2c(=O)oc3ccccc3c2n1-c1ccccc1`, the cell count in test [1] came to 579. The inhibition in test [1] is 2.9% (inactive); in test [3], 33% (inactive); in test [7] it was 12.7% (inactive); in test [8], 23.7% (inactive). Also, the inhibition of aggregation in test [2] is 30.6% (inactive). Besides, the figures for the nuclei count in test [2] and in test [3] were 90.3% and 30.7%, respectively. In addition, the fluorescence slope is -0.519 (inactive) in test [4] and 0.0052 (inactive) in test [6]. Further, the NADPH fluorescence slope in test [5] is -3.7e-05 (inactive).

As for `Cc1nc2ccccc2c(=O)n1/N=C/c1ccncc1`, in test [1], the cell count came out at 644. Further, the inhibition in test [1] was -6.3% (inactive); in test [3] it was -2.9% (inactive); in test [7] it was -4.49% (inactive); in test [8] it was 4.48% (inactive). In addition, in test [2], the inhibition of aggregation was -10.1% (inactive). The nuclei count turned out to be 109% in test [2] and 92.1% in test [3]. Further, the fluorescence slope in test [4] is -0.526 (inactive); in test [6], 0.00441 (inactive). For the same molecule, the NADPH fluorescence slope in test [5] is -3.4e-05 (inactive).

Values taken from PubChem BioAssay.
